Screens: PubChem, SRMLSC
H69AR growth 86K – proliferation blockers of H69AR lung cancer cells, primary screen, cell-based, human, 86K library; actives 6% (n = 85,000); viability, % at 10 µM; H69AR lung tumor viability, ATP luminescence, 72 h; hits give low values;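 active = viability at or below 40%; inactive = viability above 40%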;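 note: multidrug resistant small cell line overexpressing MRP-1 efflux transporter; 100% = mean luminescence of untreated control wells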
Fibroblast inh – antiproliferative effect on LL 47 fibroblasts – human, LL 47 cells, CellTiter-Glo luminescence, primary screen; LL 47 human lung fibroblast viability, ATP luminescence; hits give low values; viability, % at 10 µM; actives 1.1% (n = 85,000);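 active = viability at or below 50% in the single dose screen; inactive = viability above 50%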;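 note: compound exposure lasted 72 h before the ATP readout; 100% = median luminescence of untreated cell-only wells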
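Assay system: human lung fibroblast line LL 47, low passage. Input: 1,150 fibroblasts seeded per well. Times: overnight cell rest, 72 h compound treatment at 37 °C. Evaluation: % viability of median cell-only signal. Technique: luminescent ATP detection, CellTiter-Glo. Control set: cell-only wells, no compound.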
HUVEC prolif 384 – inhibitors of HUVEC proliferation, primary screen, cell-based, 384-well; CellTiter-Glo luminescence, 72 h; hits give low values; viability, % at 10 µM (by protocol); actives 1.1% (n = 86,000);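 active = viability at or below 30%; inactive = viability above 30%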;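 note: 100% = median luminescence of DMSO-only cell control wells on each plate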
bCat KO growth – primary screen for growth suppressors in beta-catenin knockout HCT116 cells (colon tumor, human); HCT116 beta-catenin knockout viability, CellTiter-Glo, 60 h; hits give low values; viability, % at 10 µM; actives 1.5% (n = 140,000); AID 818, 2007;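 active = viability at or under a set limit, the compound median less 4 SD, cut at about 6% in these data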;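 note: 0% = Hyamine 1622 control at 20 µM and 100% = untreated cell control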
HCT116 PTEN-null – growth suppression of PTEN-null HCT116, primary screen, cell-based, CellTiter-Glo | HCT116 PTEN-null viability, 60 h; hits give low values | viability, % at 10 µM | actives 1.2% (n = 140,000) | AID 827, 2007;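 active = viability at or below a set limit, 4 SD under the median of all tested compounds, cut at about 3.7% in these data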;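 note: PTEN knockout HCT116 line with beta catenin targeted HCT116 as companion control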
* hit, by the source's call. The full list was thinned out, with hits kept by preference.

`COc1ccc(/C(O)=C/c2nc3ccc(C(=O)NCCc4cccc(C)c4)cc3[nH]c2=O)cc1OC` gave bCat KO growth 2.0* and HCT116 PTEN-null 1.5*.
O=C(Nc1nc2c(s1)C(=O)CCC2)c1ccccc1 was read as H69AR growth 86K 91, Fibroblast inh 98, HUVEC prolif 384 98, bCat KO growth 102 and HCT116 PTEN-null 85.
O=[N+]([O-])c1cccnc1N1CCC(c2cc(-c3cccc(C(F)(F)F)c3)n[nH]2)CC1 was read as H69AR growth 86K 34*, Fibroblast inh 101, HUVEC prolif 384 3.7*, bCat KO growth 65 and HCT116 PTEN-null 49.
Screening COC(=O)NC(=S)Nc1ccc(Oc2ccc(Cl)cc2Cl)c(Cl)c1 returned H69AR growth 86K 24*, Fibroblast inh 103, HUVEC prolif 384 57, bCat KO growth 23 and HCT116 PTEN-null 26.
Screening CC(C)Cn1c(CCCNC(=O)c2ccc(F)cc2)nc2ccccc21 returned H69AR growth 86K 70, Fibroblast inh 106, HUVEC prolif 384 100, bCat KO growth 83 and HCT116 PTEN-null 94.
Screening CCc1nnc(NC(=O)Cn2nnc(-c3ccccc3F)n2)s1 returned H69AR growth 86K 89, Fibroblast inh 98, HUVEC prolif 384 102, bCat KO growth 101 and HCT116 PTEN-null 96.
Cc1ccccc1-n1nc(C)c2cc(C(=O)NCc3cccnc3)sc21 was read as bCat KO growth 57 and HCT116 PTEN-null 69.
Screening COc1ccc2c(c1)c1nc3ccccc3nc1n2CC(=O)OC(C)C returned H69AR growth 86K 18*, Fibroblast inh 39*, HUVEC prolif 384 57, bCat KO growth 2.3* and HCT116 PTEN-null 3.7*.
`COc1ccc2ccccc2c1/C=N\n1c(C)cc(C)c(C(N)=O)c1=O` gave bCat KO growth 113 and HCT116 PTEN-null 102.
`O=C1NC(=S)N(C(=O)c2ccc(F)cc2)/C1=C/c1ccccc1` gave bCat KO growth 12 and HCT116 PTEN-null 1.7*.
`CC1CCN(S(=O)(=O)c2ccc(NC(=O)Cn3nnc(-c4ccccc4)n3)cc2)CC1` gave H69AR growth 86K 19*, Fibroblast inh 29*, HUVEC prolif 384 30, bCat KO growth 94 and HCT116 PTEN-null 83.
Cc1oc(-c2cccc(Cl)c2)nc1CN1CCC(C(=O)N2CCN(c3ccccc3F)CC2)CC1 was read as H69AR growth 86K 5.8*, Fibroblast inh 86 and HUVEC prolif 384 16*.
Screening Cc1cc(C(=O)c2ccc(C(C)(C)C)cc2)c(NC(=O)CCl)s1 returned bCat KO growth 1.1* and HCT116 PTEN-null 1.3*.
Screening Cc1cc(C)c(S(=O)(=O)Nc2ccc[nH]c2=O)c(C)c1 returned H69AR growth 86K 87, Fibroblast inh 88, HUVEC prolif 384 100, bCat KO growth 92 and HCT116 PTEN-null 92.
`Cc1c(CN(C)C)c2c(n1Cc1ccccc1)C(=O)c1ccccc1-2` gave H69AR growth 86K 38*, Fibroblast inh 75, HUVEC prolif 384 62, bCat KO growth 48 and HCT116 PTEN-null 37.
Cc1ccc(S(=O)(=O)/N=C(\c2ccc(Cl)cc2)N2CCOCC2)cc1 was read as bCat KO growth 104 and HCT116 PTEN-null 95.
For Cc1ccc(C)c(NC(=O)CC(NCCCN2CCOCC2)C(=O)O)c1 (stereo not given) the results were H69AR growth 86K 99, Fibroblast inh 99 and HUVEC prolif 384 103.
`Cc1nc([N+](=O)[O-])c(Br)n1CC(=O)c1ccc(Br)cc1` gave H69AR growth 86K -0.4*, Fibroblast inh 25*, HUVEC prolif 384 33, bCat KO growth 3.0* and HCT116 PTEN-null 4.
CC(C)(C)c1ccc(-c2noc(CCC(=O)NCC3CCCO3)n2)cc1 (stereo not given) was read as H69AR growth 86K 94, Fibroblast inh 109, HUVEC prolif 384 98, bCat KO growth 38 and HCT116 PTEN-null 60.
O=C(Cn1cnc2ccccc2c1=O)NC1CCCc2ccccc21 (stereo not given) was read as H69AR growth 86K 86, Fibroblast inh 93, HUVEC prolif 384 95, bCat KO growth 86 and HCT116 PTEN-null 96.
For COc1ccc2c3c(cccc13)NN=C2C the results were H69AR growth 86K 26*, Fibroblast inh 26* and HUVEC prolif 384 3.0*.
